{"source": "paper PMC9401544", "about": "(Clinical Cancer Research, 2021)", "key": {"[1]": {"test_system": "patients with advanced solid tumors (TGCT and non-TGCT cohorts)", "experiment": "Safety: adverse events, laboratory assessments, ECG", "type": "in vivo, human"}, "[2]": {"test_system": "tenosynovial giant cell tumor (TGCT)", "details": "patients with TGCT, usually; cited from earlier work"}, "patients with TGCT": {"test_system": "patients with TGCT", "details": "cited from earlier work"}, "[3]": {"test_system": "tenosynovial giant cell tumor (TGCT)", "details": "3 of the 4 TGCT patients; cited from earlier work"}, "[4]": {"test_system": "patients with advanced solid tumors (TGCT and non-TGCT cohorts)", "experiment": "Drug exposure: treatment duration, dose reductions, drug holidays", "type": "in vivo, human", "summary_of_the_method": "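Adult patients at 12 US centres took 1,000 mg/day (600 mg morning, 400 mg evening) until progression or unacceptable toxicity. Dose changes, usually in 200 mg/day steps, and temporary holds for toxicity or other reasons were allowed. Exposure was tallied to the 31 January 2018 cutoff. Months were computed as days divided by 30.4167.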"}, "[5]": {"test_system": "tenosynovial giant cell tumor (TGCT)", "experiment": "Tumor response by RECIST 1.1", "type": "in vivo, human"}, "[6]": {"test_system": "advanced solid tumors (MEC, GIST, ATC, malignant effusions, miscellaneous tumor types)", "type": "in vivo, human", "summary_of_the_method": "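Adults with advanced, incurable tumours received 1,000 mg/day, split 600 mg morning and 400 mg evening, continued to progression or unacceptable toxicity. Response was assessed locally by imaging at baseline and every 2 months per RECIST version 1.1, with readings not blinded to visit order. Data cutoff was 31 January 2018.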"}, "[7]": {"details": "13 TGCT subjects that remained on treatment, as of February 2021"}}, "data": [{"smiles": "FC(F)(F)c1ccc(CNc2ccc(Cc3c[nH]c4ncc(Cl)cc34)cn2)cn1", "note": "[pexidartinib]", "values": [{"measurement": "cases meeting Hy's law criteria", "setting": "[1]; all 91 patients", "value": "no cases that met criteria for Hy's law"}, {"measurement": "decreases in platelets, hemoglobin, white blood cells (neutrophils, lymphocytes): grade", "setting": "[1]; all patients", "value": "generally grade 2 or less"}, {"measurement": "electrocardiogram abnormalities", "setting": "[1]; all patients", "value": "No patient had clinically significant electrocardiogram abnormalities"}, {"measurement": "AST increase, treatment-related AE of grade ≥ 3", "setting": "[1]; non-TGCT patients", "value": 4, "unit": "%"}, {"measurement": "fatigue, treatment-related AE of grade ≥ 3", "setting": "[1]; non-TGCT patients", "value": 6, "unit": "%"}, {"measurement": "hypophosphatemia, treatment-related AE of grade ≥ 3", "setting": "[1]; non-TGCT patients", "value": 4, "unit": "%"}, {"measurement": "patients with grade 3 elevations in aminotransferase levels", "setting": "[1]; of the 91 patients", "value": 6, "unit": "patients"}, {"measurement": "alanine aminotransferase increase, grade ≥ 3 treatment-related AE", "setting": "[1]; patients with TGCT", "value": 10, "unit": "%"}, {"measurement": "aspartate aminotransferase (AST) increase, grade ≥ 3 treatment-related AE", "setting": "[1]; patients with TGCT", "value": 8, "unit": "%"}, {"measurement": "hypophosphatemia, grade ≥ 3 treatment-related AE", "setting": "[1]; patients with TGCT", "value": 10, "unit": "%"}, {"measurement": "nausea, treatment-related AE", "setting": "[1]; patients with TGCT", "value": 56, "unit": "%"}, {"measurement": "periorbital edema, treatment-related AE", "setting": "[1]; patients with TGCT", "value": 39, "unit": "%"}, {"measurement": "pruritus, treatment-related AE", "setting": "[1]; patients with TGCT", "value": 31, "unit": "%"}, {"measurement": "time to radiologic response", "setting": "[2]", "value": "≤ 4", "unit": "months"}, {"measurement": "time of presentation of serious liver toxicity", "setting": "patients with TGCT; all cases, weeks of treatment", "value": "≤ 8", "unit": "weeks"}, {"measurement": "isolated aminotransferase elevations, share of hepatic adverse reactions", "setting": "patients with TGCT; long-term treatment", "value": "> 90", "unit": "%"}, {"measurement": "RECIST response in patients who had previously received other TKI treatment", "setting": "[3]", "value": 75, "unit": "%"}, {"measurement": "patients who had a drug holiday", "setting": "[4]; of the 39 patients with TGCT", "value": "27 (69%) n (%)"}, {"measurement": "patients who required dose reduction", "setting": "[4]; of the 39 patients with TGCT", "value": "24 (62%) n (%)"}, {"measurement": "patients who experienced a drug holiday", "setting": "[4]; of the 91 patients", "value": "40 (44%) n (%)"}, {"measurement": "patients who required dose reduction", "setting": "[4]; of the 91 patients", "value": "30 (33%) n (%)"}, {"measurement": "median DOR", "setting": "[5]; [7]", "value": "1,529 days"}, {"measurement": "median PFS", "setting": "[5]; [7]", "value": "1,764 days"}, {"measurement": "patients with TGCT who achieved a response, RECIST 1.1", "setting": "[5]; CR + PR, of 39 FAS", "value": 24, "unit": "patients"}, {"measurement": "PR, RECIST 1.1", "setting": "[5]; TGCT", "value": 22, "unit": "patients"}, {"measurement": "complete response (CR), RECIST 1.1", "setting": "[5]; TGCT", "value": 2, "unit": "patients"}, {"measurement": "patients who progressed while on therapy, modified tumor response criteria", "setting": "[5]; TGCT", "value": 3, "unit": "patients"}, {"measurement": "patients with SD that lasted for at least 6 months, RECIST 1.1", "setting": "[5]; TGCT", "value": 8, "unit": "patients"}, {"measurement": "patients with at least a 50% reduction in sum of longest tumor diameter", "setting": "[5]; TGCT", "value": "Fifteen"}, {"measurement": "disease control rate (DCR = CR + PR + SD), RECIST 1.1", "setting": "[5]; TGCT FAS (n = 39)", "value": 82, "unit": "%"}, {"measurement": "disease control rate (DCR = CR + PR + SD), RECIST 1.1", "setting": "[5]; TGCT efficacy-evaluable (n = 37)", "value": 86, "unit": "%"}, {"measurement": "objective response rate (ORR), RECIST 1.1 per local reading", "setting": "[5]; TGCT efficacy-evaluable population (n = 37)", "value": 65, "unit": "%"}, {"measurement": "25th percentile for duration of response (DOR)", "setting": "[5]; TGCT, RECIST 1.1", "value": 943, "unit": "days"}, {"measurement": "ORR, RECIST 1.1", "setting": "[5]; both the FAS and efficacy-evaluable TGCT populations", "value": "over 60%"}, {"measurement": "patients with prolonged (>6 months) SD", "setting": "[6]; non-TGCT", "value": 6, "unit": "patients"}, {"measurement": "median progression-free survival (PFS)", "setting": "[6]; non-TGCT patients", "value": 56, "unit": "days"}, {"measurement": "patients with partial response (PR)", "setting": "[6]; non-TGCT population (n = 52)", "value": 1, "unit": "patients"}, {"measurement": "patients with stable disease (SD) as best response", "setting": "[6]; non-TGCT population (n = 52)", "value": "Fifteen"}]}]}
